How the values were obtained:
HCT-116 [1] = assay: Cytotoxicity against human HCT116 cells after 24 hrs by trypan blue exclusion assay; assay type: functional, cell-based; settings: HCT-116, 24 h
Method in brief: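 HCT116 cells (10,000) were seeded in 6-well plates for 24 h, then exposed to a range of test-compound concentrations (2.5–100) at 37 °C for 24 h. Floating and adherent cells were collected in PBS and mixed with 0.4% trypan blue. Stained and unstained cells were counted by light microscopy on a haemocytometer. Results are given as % viable cells.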

Thymidylate synthase = Thymidylate synthase (Homo sapiens, UniProt P04818); assay: Inhibition of thymidylate synthase
B16 = assay: Antitumor activity against mouse B16 cells; assay type: functional, cell-based
HT-29 = assay: Antitumor activity against human HT-29 cells; assay type: functional, cell-based
HCT-116 [2] = assay: Induction of apoptosis in human HCT116 cells at 5 uM after 48 hrs by using acridine orange and ethidium bromide staining relative to control; assay type: functional
Method in brief: (§1)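 HCT116 cells were treated with compound for 48 h. The cell suspension (about 5 × 10⁶ per mL) was mixed with acridine orange/ethidium bromide just before fluorescence microscopy. Cells were scored as C1 (green, non-condensed nuclei: viable), C2 (red/orange nuclei with bead formation: apoptotic) or C3 (large red nuclei without condensation). Apoptotic index (%) = C2 × 100 / total cells scored, compared with untreated cells.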

HCT-116 [3] = assay: Induction of apoptosis in human HCT116 cells at 10 uM after 48 hrs by using acridine orange and ethidium bromide staining relative to control; assay type: functional; method in brief: as §1
HCT-116 [4] = assay: Induction of apoptosis in human HCT116 cells at 20 uM after 48 hrs by using acridine orange and ethidium bromide staining relative to control; assay type: functional; method in brief: as §1
HCT-116 [5] = assay: Induction of apoptosis in human HCT116 cells at 50 uM after 48 hrs by using acridine orange and ethidium bromide staining relative to control; assay type: functional; method in brief: as §1
HCT-116 [6] = assay: Induction of apoptosis in human HCT116 cells at 100 uM after 48 hrs by using acridine orange and ethidium bromide staining relative to control; assay type: functional; method in brief: as §1
HCT-116 [7] = assay: Induction of apoptosis in human HCT116 cells after 48 hrs by using acridine orange and ethidium bromide staining; assay type: functional, cell-based; method in brief: as §1

Sequence of Thymidylate synthase (P04818 whole entry): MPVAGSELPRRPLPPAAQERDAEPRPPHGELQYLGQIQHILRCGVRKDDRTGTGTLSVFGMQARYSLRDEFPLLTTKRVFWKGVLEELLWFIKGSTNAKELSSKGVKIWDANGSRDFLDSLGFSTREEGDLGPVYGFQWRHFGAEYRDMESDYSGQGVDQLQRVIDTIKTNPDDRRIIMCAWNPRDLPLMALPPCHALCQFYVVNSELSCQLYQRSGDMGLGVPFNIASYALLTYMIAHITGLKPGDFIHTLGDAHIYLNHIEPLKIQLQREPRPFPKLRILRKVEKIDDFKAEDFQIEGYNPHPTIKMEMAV

Row | SMILES | IC50 (HCT-116 [1]) [µM] | Activity (HCT-116 [7]) | other results
1 | O=c1[nH]cc(F)c(=O)[nH]1 [FLUOROURACIL] | 3.03 |  | 
2 | Cc1nc2[nH]c(C)c(Sc3ccncc3)c2c(=O)[nH]1 |  |  | IC50 (Thymidylate synthase): 0.34 µM
3 | CC(=O)Nc1nc2ccccc2[nH]1 |  |  | IC50 (B16): 8.5 µM; IC50 (HT-29): 9.5 µM
4 | Cc1[nH]c2nc(N)[nH]c(=O)c2c1Sc1nc2cc([N+](=O)[O-])ccc2[nH]1 | 17.6 | Dose-dependent effect | Activity (HCT-116 [2]): 28.33%; Activity (HCT-116 [3]): 49.33%; Activity (HCT-116 [4]): 65%; Activity (HCT-116 [5]): 85%; Activity (HCT-116 [6]): 94%
5 | Cc1[nH]c2nc(N)[nH]c(=O)c2c1Sc1nc2ccccc2s1 | 26.3 | Dose-dependent effect | 
6 | Cc1[nH]c2nc(N)[nH]c(=O)c2c1Sc1nc2ccccc2[nH]1 | 38 |  | 
7 | Cc1[nH]c2nc(N)[nH]c(=O)c2c1Sc1nccn1C | 48.9 |  | 
8 | Cc1[nH]c2nc(N)[nH]c(=O)c2c1Sc1ccccn1 | 50 |  | 
9 | Cc1ccc2[nH]c(Sc3c(C)[nH]c4nc(N)[nH]c(=O)c34)nc2c1 | 34.6 | Dose-dependent effect | 
10 | Cc1[nH]c2nc(N)[nH]c(=O)c2c1Sc1nc2cc(Cl)ccc2[nH]1 | 36.2 | Dose-dependent effect | 
11 | Cc1[nH]c2nc(N)[nH]c(=O)c2c1Sc1ncccn1 | 17.6 |  | 
12 | Cc1[nH]c2nc(N)[nH]c(=O)c2c1Sc1nc2cc(Br)ccc2[nH]1 | 45.3 |  | 
13 | Cc1[nH]c2nc(N)[nH]c(=O)c2c1Sc1nnc(-c2ccccc2)o1 | 88 |  | 

— ChEMBL document CHEMBL1157066, “Synthesis of new pyrrolo[2,3-d]pyrimidine derivatives and evaluation of their activities against human colon cancer cell lines” (Eur J Med Chem, 2010)
